Source: ChEMBL document CHEMBL1799936, “Azaphilones from the endophyte Chaetomium globosum” (2011)
Values after ≈ are worked out from the molar mass of the structure shown. Active and inactive are the calls of the source. The calls are words filed in the database; no cut-off is given here.

Key:
[1] = system: Enterococcus faecalis; assay: Antibiotic activity against cytolysin-positive Enterococcus faecalis MMH594 infected in intestine of Caenorhabditis elegans glp-4(bn2ts);sek-1(km4) mutant infection model assessed as nematode survival at 50 to 100 ug/mL after 168 hrs by liquid infection assay; type: functional, organism-based
Method in brief: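 C. elegans glp-4(bn2ts);sek-1(km4) synchronized L4 to young adult worms, fed E. coli OP50, infected on E. faecalis MMH594 lawn, then moved to liquid medium (19% BHI, 80% M9, 80 μg mL-1 kanamycin, 1% DMSO) with compound at 100 and 50 μg mL-1 final. Survival scored at 3, 48, 120, 168 h. Ampicillin positive control.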

[2] = system: Globisporangium ultimum; assay: Antimicrobial activity against Pythium ultimum mycelia assessed as growth inhibition; type: functional
[3] = system: Pyricularia grisea; assay: Antimicrobial activity against Magnaporthe grisea mycelia assessed as growth inhibition; type: functional

SMILES | Activity [1] | MIC [2] [µg/mL] | MIC [3] [µg/mL]
CC[C@H](C)/C=C/C1=CC2=CC(=O)[C@@]3(C)OC(=O)C(C(=O)[C@@H](C)[C@@H](C)O)=C3C2=CO1 | inactive |  | 
CC[C@H](C)/C=C/C1=CC2=C(Cl)C(=O)[C@@]3(C)OC(O)(C(C)C(C)O)[C@@H](C(=O)O)[C@H]3C2=CO1 (stereo partly specified) [CHAETOVIRIDIN B] | inactive | 33.3 (≈ 73.5 µM) | 1.23 (≈ 2.72 µM)
C[C@H](O)[C@H](C)C(=O)[C@@H]1C(=O)O[C@]2(C)C(=O)C(Cl)=C3C=C(/C=C/[C@@H](C)[C@@H](C)O)OC=C3[C@H]12 | inactive |  | 
CC[C@H](C)/C=C/C1=CC2=C(Cl)C(=O)[C@@]3(C)OC(=O)C4=C(C(C)C(C)O)OC(O1)C2(O)C43O (stereo partly specified) | inactive |  | 
CC(O)C(C)C1(O)O[C@]2(C)C(=O)C(Cl)=C3C=C(/C=C/[C@@H](C)[C@@H](C)O)OC=C3[C@@H]2[C@@H]1C(=O)O (stereo partly specified) | inactive |  | 
C/C=C(\C)C(=O)C1=C2C3=COC(/C=C/[C@@H](C)CC)=CC3=C(Cl)C(=O)[C@@]2(C)OC1=O | inactive |  | 
CC[C@H](C)/C=C/C1=CC2=C(Cl)C(=O)[C@@]3(C)OC(=O)C(C(=O)[C@H](C)CC)=C3C2=CO1 | inactive |  | 
CC[C@H](C)/C=C/C1=CC2=C(Cl)C(=O)[C@@]3(C)OC(=O)C(C(=O)[C@@H](C)[C@@H](C)O)=C3C2=CO1 [CHAETOVIRIDIN A] | inactive | 33.3 (≈ 76.9 µM) | 1.23 (≈ 2.84 µM)
CC[C@H](C)/C=C/C1=CC2=C(Cl)C(=O)[C@@]3(C)OC(=O)C(C(=O)[C@@H](C)[C@H](C)O)=C3C2=CO1 | inactive |  | 
CC[C@H](C)/C=C/C1=CC2=C(Cl)C(=O)[C@@]3(C)OC(=O)C(C(=O)[C@H](C)[C@@H](C)O)=C3C2=CO1 | inactive |  | 
CC[C@H](C)/C=C/C1=CC2=C(Cl)C(=O)[C@@]3(C)OC(=O)[C@@H](C(=O)[C@@H](C)[C@H](C)O)[C@H]3C2=CO1 | inactive |  | 
C/C=C(\C)C(=O)[C@@H]1C(=O)O[C@]2(C)C(=O)C(Cl)=C3C=C(/C=C/[C@@H](C)CC)OC=C3[C@H]12 | inactive |  | 
